Values after ≈ are worked out from the molar mass of the structure shown.
Experiments:
[1] = test system: Phocaeicola vulgatus; assay: Antimicrobial activity against Bacteroides vulgatus assessed as percent susceptible isolates after 48 hrs by agar dilution method; format: functional
[2] = test system: Bacteroides caccae; assay: Antimicrobial activity against Bacteroides caccae after 48 hrs by agar dilution method; format: functional
Outline: (§1)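 MICs on clinical anaerobe isolates by the CLSI agar dilution method. Inoculum of 10^5 CFU applied with a Steers replicator. Plates incubated 48 h at 37°C in an anaerobic chamber.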

[3] = test system: Actinomyces israelii; assay: Antimicrobial activity against Actinomyces israelii assessed as percent resistant isolates after 48 hrs by agar dilution method; format: functional
Outline: (§2)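 CLSI agar dilution on recent Korean clinical anaerobe isolates. Inoculum 10^5 CFU per spot by replicator. Plates incubated in an anaerobic chamber at 37°C for 48 h. For piperacillin plus tazobactam, tazobactam was held constant at 4 μg/ml. Resistance and susceptibility rates derived from MICs.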

[4] = test system: Prevotella buccae; assay: Antimicrobial activity against Prevotella buccae assessed as percent susceptible isolates after 48 hrs by agar dilution method; format: functional, Segatella buccae
Outline: (§3)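 CLSI agar dilution (M11-A7); inoculum 10^5 CFU applied by replicator; plates incubated anaerobically 48 h at 37°C. For piperacillin-tazobactam, tazobactam held constant at 4 μg/ml.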

[5] = test system: Bifidobacterium adolescentis; assay: Antimicrobial activity against Bifidobacterium adolescentis assessed as percent susceptible isolates after 48 hrs by agar dilution method; format: functional
[6] = test system: Schaalia odontolytica; assay: Antimicrobial activity against Actinomyces odontolyticus assessed as percent resistant isolates after 48 hrs by agar dilution method; format: functional; outline: as §2
[7] = test system: Eggerthella lenta; assay: Antimicrobial activity against Eubacterium lentum after 48 hrs by agar dilution method; format: functional; outline: as §3
[8] = test system: Actinomyces israelii; assay: Antimicrobial activity against Actinomyces israelii assessed as percent susceptible isolates after 48 hrs by agar dilution method; format: functional
[9] = test system: Fusobacterium nucleatum; assay: Antimicrobial activity against Fusobacterium nucleatum after 48 hrs by agar dilution method; format: functional; outline: as §3
[10] = test system: Prevotella bivia; assay: Antimicrobial activity against Prevotella bivia assessed as percent susceptible isolates after 48 hrs by agar dilution method; format: functional; outline: as §3
[11] = test system: Peptostreptococcus anaerobius; assay: Antimicrobial activity against Peptostreptococcus anaerobius assessed as percent susceptible isolates after 48 hrs by agar dilution method; format: functional; outline: as §2
[12] = test system: Actinomyces naeslundii; assay: Antimicrobial activity against Actinomyces naeslundii assessed as percent susceptible isolates after 48 hrs by agar dilution method; format: functional
[13] = test system: Prevotella bivia; assay: Antimicrobial activity against Prevotella bivia assessed as percent resistant isolates after 48 hrs by agar dilution method; format: functional; outline: as §2
[14] = test system: Anaerococcus prevotii; assay: Antimicrobial activity against Anaerococcus prevotii assessed as percent resistant isolates after 48 hrs by agar dilution method; format: functional; outline: as §2
[15] = test system: Hoylesella oralis; assay: Antimicrobial activity against Prevotella oralis assessed as percent susceptible isolates after 48 hrs by agar dilution method; format: functional
Outline: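 CLSI agar dilution MIC testing of clinical isolates. 10^5 CFU spotted by replicator, plates incubated 48 h at 37°C in an anaerobic chamber. Susceptibility rates derived from the MICs.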

[16] = test system: Parvimonas micra; assay: Antimicrobial activity against Peptostreptococcus micros assessed as percent susceptible isolates after 48 hrs by agar dilution method; format: functional; outline: as §2
[17] = test system: Eggerthella lenta; assay: Antimicrobial activity against Eubacterium lentum assessed as percent susceptible isolates after 48 hrs by agar dilution method; format: functional; outline: as §3
[18] = test system: Bacteroides thetaiotaomicron; assay: Antimicrobial activity against Bacteroides thetaiotaomicron assessed as percent resistant isolates after 48 hrs by agar dilution method; format: functional; outline: as §2
[19] = test system: Bifidobacterium sp.; assay: Antimicrobial activity against Bifidobacterium sp. assessed as percent resistant isolates after 48 hrs by agar dilution method; format: functional; outline: as §2
[20] = test system: Clostridioides difficile; assay: Antimicrobial activity against Clostridium difficile assessed as percent resistant isolates after 48 hrs by agar dilution method; format: functional
[21] = test system: Actinomyces israelii; assay: Antimicrobial activity against Actinomyces israelii after 48 hrs by agar dilution method; format: functional; outline: as §1
[22] = test system: Bacteroides ovatus; assay: Antimicrobial activity against Bacteroides ovatus assessed as percent resistant isolates after 48 hrs by agar dilution method; format: functional; outline: as §2
[23] = test system: Clostridium perfringens; assay: Antimicrobial activity against Clostridium perfringens assessed as percent susceptible isolates after 48 hrs by agar dilution method; format: functional
[24] = test system: Finegoldia magna; assay: Antimicrobial activity against Finegoldia magna after 48 hrs by agar dilution method; format: functional; outline: as §3
[25] = test system: Bifidobacterium sp.; assay: Antimicrobial activity against Bifidobacterium sp. assessed as percent susceptible isolates after 48 hrs by agar dilution method; format: functional; outline: as §3
[26] = test system: Prevotella buccae; assay: Antimicrobial activity against Prevotella buccae after 48 hrs by agar dilution method; format: functional; settings: Segatella buccae; outline: as §3
[27] = test system: Clostridium perfringens; assay: Antimicrobial activity against Clostridium perfringens after 48 hrs by agar dilution method; format: functional
[28] = test system: Peptoniphilus asaccharolyticus; assay: Antimicrobial activity against Peptoniphilus asaccharolyticus after 48 hrs by agar dilution method; format: functional; outline: as §3
[29] = test system: Eubacterium sp.; assay: Antimicrobial activity against Eubacterium sp. assessed as percent resistant isolates after 48 hrs by agar dilution method; format: functional; outline: as §2
[30] = test system: Bacteroides fragilis; assay: Antimicrobial activity against Bacteroides fragilis assessed as percent resistant isolates after 48 hrs by agar dilution method; format: functional; outline: as §2
[31] = test system: Parvimonas micra; assay: Antimicrobial activity against Peptostreptococcus micros after 48 hrs by agar dilution method; format: functional; outline: as §3
[32] = test system: Peptostreptococcus anaerobius; assay: Antimicrobial activity against Peptostreptococcus anaerobius after 48 hrs by agar dilution method; format: functional; outline: as §3
[33] = test system: Prevotella intermedia; assay: Antimicrobial activity against Prevotella intermedia after 48 hrs by agar dilution method; format: functional; outline: as §3
[34] = test system: Schaalia meyeri; assay: Antimicrobial activity against Actinomyces meyeri assessed as percent susceptible isolates after 48 hrs by agar dilution method; format: functional
[35] = test system: Clostridioides difficile; assay: Antimicrobial activity against Clostridium difficile after 48 hrs by agar dilution method; format: functional
[36] = test system: Eubacterium sp.; assay: Antimicrobial activity against Eubacterium sp. after 48 hrs by agar dilution method; format: functional; outline: as §3
[37] = test system: Fusobacterium varium; assay: Antimicrobial activity against Fusobacterium varium after 48 hrs by agar dilution method; format: functional; outline: as §3
[38] = test system: Prevotella intermedia; assay: Antimicrobial activity against Prevotella intermedia assessed as percent susceptible isolates after 48 hrs by agar dilution method; format: functional; outline: as §3
[39] = test system: Bacteroides thetaiotaomicron; assay: Antimicrobial activity against Bacteroides thetaiotaomicron assessed as percent susceptible isolates after 48 hrs by agar dilution method; format: functional
[40] = test system: Schaalia meyeri; assay: Antimicrobial activity against Actinomyces meyeri assessed as percent resistant isolates after 48 hrs by agar dilution method; format: functional; outline: as §2
[41] = test system: Hoylesella oralis; assay: Antimicrobial activity against Prevotella oralis assessed as percent resistant isolates after 48 hrs by agar dilution method; format: functional; outline: as §2
[42] = test system: Bifidobacterium sp.; assay: Antimicrobial activity against Bifidobacterium sp. after 48 hrs by agar dilution method; format: functional; outline: as §1
[43] = test system: Parabacteroides distasonis; assay: Antimicrobial activity against Bacteroides distasonis after 48 hrs by agar dilution method; format: functional; outline: as §1
[44] = test system: Anaerococcus prevotii; assay: Antimicrobial activity against Anaerococcus prevotii after 48 hrs by agar dilution method; format: functional; outline: as §1
[45] = test system: Bifidobacterium adolescentis; assay: Antimicrobial activity against Bifidobacterium adolescentis assessed as percent resistant isolates after 48 hrs by agar dilution method; format: functional; outline: as §2
[46] = test system: Bacteroides caccae; assay: Antimicrobial activity against Bacteroides caccae assessed as percent susceptible isolates after 48 hrs by agar dilution method; format: functional
[47] = test system: Bacteroides ovatus; assay: Antimicrobial activity against Bacteroides ovatus after 48 hrs by agar dilution method; format: functional; outline: as §1

Molecule `C[C@@H](O)[C@H]1C(=O)N2C(C(=O)O)=C(SCCNC=N)C[C@H]12` [IMIPENEM ANHYDROUS] has an Activity [1] of 95%, an MIC50 [2] of 0.5 µg/mL (≈ 1.67 µM) and an MIC90 [2] of 4 µg/mL (≈ 13.4 µM). For the same molecule, the Activity [3] was 0%, the Activity [4] was 100% and the Activity [5] was 100%. It also gave an Activity [6] of 0%, an MIC50 [7] of 0.06 µg/mL (≈ 0.2 µM) and an MIC90 [7] of 0.5 µg/mL (≈ 1.67 µM). For the same molecule, the Activity [8] was 100%, the MIC [9] was 0.02 µg/mL (≈ 0.0668 µM) and the Activity [10] was 100%. It also gave an Activity [11] of 100%, an Activity [12] of 100% and an Activity [13] of 0%. For the same molecule, the Activity [14] was 0%, the Activity [15] was 100% and the Activity [16] was 0%. It also gave an Activity [17] of 100%, an Activity [18] of 4% and an Activity [19] of 0%. For the same molecule, the Activity [20] was 8%, the MIC50 [21] was 0.06 µg/mL (≈ 0.2 µM) and the MIC90 [21] was 0.5 µg/mL (≈ 1.67 µM). The Activity [22] was 4%, the Activity [23] was 100% and the MIC50 [24] was 0.06 µg/mL (≈ 0.2 µM). For the same molecule, the MIC90 [24] was 0.125 µg/mL (≈ 0.418 µM), the Activity [25] was 100% and the MIC50 [26] was 0.06 µg/mL (≈ 0.2 µM). It also gave an MIC90 [26] of 0.5 µg/mL (≈ 1.67 µM), an MIC50 [27] of 0.125 µg/mL (≈ 0.418 µM) and an MIC90 [27] of 0.125 µg/mL (≈ 0.418 µM). For the same molecule, the MIC50 [28] was ≤ 8 ng/mL, the MIC90 [28] was 0.03 µg/mL (≈ 0.1 µM) and the Activity [29] was 0%. The Activity [30] was 2%, the MIC50 [31] was 0.125 µg/mL (≈ 0.418 µM) and the MIC90 [31] was 2 µg/mL (≈ 6.68 µM). It also gave an MIC50 [32] of 0.125 µg/mL (≈ 0.418 µM), an MIC90 [32] of 2 µg/mL (≈ 6.68 µM) and an MIC [33] of 0.02 µg/mL (≈ 0.0668 µM). The MIC50 [33] was 0.03 µg/mL (≈ 0.1 µM), the MIC90 [33] was 0.06 µg/mL (≈ 0.2 µM) and the Activity [34] was 100%. The MIC50 [35] was 4 µg/mL (≈ 13.4 µM), the MIC90 [35] was 8 µg/mL (≈ 26.7 µM) and the MIC50 [36] was 0.06 µg/mL (≈ 0.2 µM). It also gave an MIC90 [36] of 0.5 µg/mL (≈ 1.67 µM), an MIC [37] of 0.02 µg/mL (≈ 0.0668 µM) and an Activity [38] of 100%. It also gave an Activity [39] of 95%, an Activity [40] of 0% and an Activity [41] of 0%. It also gave an MIC50 [42] of 0.06 µg/mL (≈ 0.2 µM), an MIC90 [42] of 0.5 µg/mL (≈ 1.67 µM) and an MIC50 [43] of 0.5 µg/mL (≈ 1.67 µM). For the same molecule, the MIC90 [43] was 4 µg/mL (≈ 13.4 µM), the MIC50 [44] was 0.06 µg/mL (≈ 0.2 µM) and the MIC90 [44] was 0.25 µg/mL (≈ 0.835 µM). The Activity [45] was 15%, the Activity [46] was 95% and the MIC50 [47] was 0.5 µg/mL (≈ 1.67 µM). For the same molecule, the MIC90 [47] was 4 µg/mL (≈ 13.4 µM).

Reference: ChEMBL document CHEMBL1671716, “Antimicrobial susceptibility patterns for recent clinical isolates of anaerobic bacteria in South Korea” (2010)
